Assay outcomes from PubChem BioAssay.
Most compounds without a hit are left out; they make up all but 3.5% or so of the library.
MITF TRPM1 HTS – activators of MITF-driven TRPM1 promoter activity in SK-MEL-5 cells. SK-MEL-5 TRPM1-promoter luciferase, 24 h; % of positive control, neutral wells = 0. activation, % at 12.5 µM. 300,000 compounds, 0.75% hits;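 active means mean activation of at least 80% with every replicate also reaching 80%; inconclusive means mean reaches 80% but some replicate falls short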;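 further: 0% = neutral control wells and 100% = parthenolide positive control wells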
Cneo AK release – causes C. neoformans cell lysis | adenylate kinase release luminescence, 4 h; normalised: neutral wells 0, clomiphene wells 100 | lysis activity, % at 15 µM | 360,000 compounds, 0.2% hits;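 active means mean lysis activity across replicates of at least 80%, whatever share of replicates individually reach that level; inactive means mean lysis activity below 80%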
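Assay system: Cryptococcus neoformans yeast cells / Dosing: single-point compound dose / Timing: 4 h at 37 °C static, read 1 h later / Measured by: luminescence of released adenylate kinase using an AK detection reagent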
esBAF inh – inhibitors of esBAF chromatin remodeling in mouse ES cells; Bmi1-luciferase knock-in reporter, 24 h; 100% = twice the neutral-well signal; reporter increase, % at 12.5 µM; 350,000 compounds, 2% hits; AID 602393; in the data active means activation above about 40%; inconclusive means no clear call, values can overlap the other calls;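 further: 0% = median of the plate's neutral control wells and 100% = double that signal; a rise in the Bmi1 reporter signal indicates esBAF inhibition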
ERAP1 inh – blocks human ERAP1 aminopeptidase activity. Q9NZ08. recombinant ERAP1, Leu-AMC fluorescence, 60 min. inhibition, % at 10.7 µM. 340,000 compounds, 0.15% hits;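 active means mean replicate inhibition of at least 30%, or all replicates individually reaching that 30% level; inactive means mean below 30% and not every replicate reaching it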;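 further: 0% = neutral control wells and 100% = L-leucinethiol positive control wells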
Target sequence (Q9NZ08 whole entry, looked up): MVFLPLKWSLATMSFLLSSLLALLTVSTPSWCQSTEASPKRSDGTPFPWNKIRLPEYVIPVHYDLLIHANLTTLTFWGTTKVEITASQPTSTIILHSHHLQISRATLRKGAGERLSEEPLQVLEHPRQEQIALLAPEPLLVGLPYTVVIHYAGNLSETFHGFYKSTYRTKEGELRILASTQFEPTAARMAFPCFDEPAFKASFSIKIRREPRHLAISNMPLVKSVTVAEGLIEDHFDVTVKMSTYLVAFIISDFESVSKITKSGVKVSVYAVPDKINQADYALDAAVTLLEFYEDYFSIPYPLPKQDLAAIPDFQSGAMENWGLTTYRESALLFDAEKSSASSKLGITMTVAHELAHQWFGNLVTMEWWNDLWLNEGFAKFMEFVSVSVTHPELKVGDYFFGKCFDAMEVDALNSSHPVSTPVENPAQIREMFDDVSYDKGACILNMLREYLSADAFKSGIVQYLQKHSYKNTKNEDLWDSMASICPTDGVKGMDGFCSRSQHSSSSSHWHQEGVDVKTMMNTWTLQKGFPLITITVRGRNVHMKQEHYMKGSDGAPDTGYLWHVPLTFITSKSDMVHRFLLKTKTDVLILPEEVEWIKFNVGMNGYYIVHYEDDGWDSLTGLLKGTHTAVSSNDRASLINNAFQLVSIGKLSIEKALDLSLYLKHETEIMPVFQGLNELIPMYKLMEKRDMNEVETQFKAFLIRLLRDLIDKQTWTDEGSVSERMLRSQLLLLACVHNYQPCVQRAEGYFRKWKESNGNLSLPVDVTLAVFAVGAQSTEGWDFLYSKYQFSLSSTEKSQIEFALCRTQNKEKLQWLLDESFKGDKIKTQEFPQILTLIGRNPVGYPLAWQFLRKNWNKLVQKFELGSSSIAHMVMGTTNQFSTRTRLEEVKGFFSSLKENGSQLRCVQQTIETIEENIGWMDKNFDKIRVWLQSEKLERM
HIV Env fusion – blocks HIV Env-driven cell-cell fusion | 360,000 compounds, 1.1% hits | inhibition, % at 12.3 µM | AID 651610 | HeLa-JRFL Env/CEM21 cell fusion, luciferase;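 active means mean replicate inhibition score of at least 50 and every replicate individually at or above 50; inconclusive means only one of the two criteria met; inactive means mean below 50 and not all replicates reaching 50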;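 further: 0% = plate neutral controls and 100% = maraviroc near 300 nM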
Wnt bcat act – activators of Wnt/beta-catenin signaling; activation, % at 9.35 µM; Wnt/beta-catenin reporter cell assay, activator, plate reader; 300,000 compounds, 1.2% hits; in the data active means activation above about 30%, passing the limit was not always enough; inconclusive means no clear call, values can overlap the other calls;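 further: 0% = neutral control wells and 100% = positive control wells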
Starred values were filed as active, the others as inactive; ? = inconclusive; . = not tested or not shown; [ ] = dose if it differs, or a comment.

SMILES	MITF TRPM1 HTS	Cneo AK release	esBAF inh	ERAP1 inh	HIV Env fusion	Wnt bcat act
C[C@@H]1CCCCO[C@@H](CN(C)Cc2ccc(C(F)(F)F)cc2)[C@H](C)CN([C@@H](C)CO)C(=O)c2cc(NC(=O)Nc3ccc4c(c3)OCO4)ccc2O1	.	-1	7	-3	55*[16.7 µM]	.
O=C(COc1ccc(Cl)cc1)Nc1ncc([N+](=O)[O-])s1	15	.	.	-2	-27	38*
COc1cc(/C=N/NC(=O)CCC(=O)NC2CCCCC2)ccc1C	-15	.	.	-2	29	7
CC=Cc1ccc2n(c1=O)C[C@H]1[C@H](CO)[C@@H](C(=O)NCCC)[C@@H]2N1C(=O)c1ccccc1 (mixture of isomers)	.	7	-2	-1	.	.
c1ccc(-c2noc(-c3cccnc3)n2)cc1	77	-4	22	.	-75	?
C[C@@H]1CN([C@H](C)CO)C(=O)Cc2cc(NC(=O)Cc3cn(C)c4ccccc34)ccc2O[C@@H]1CN(C)S(=O)(=O)c1ccc(F)cc1	.	0	-4	6	-2[16.7 µM]	.
COc1ccccc1-c1noc(-c2ccncc2)n1	35	1	46*	.	.	0
COc1ccc(Cl)cc1C(=O)NC(=S)Nc1ccccc1N1CCOCC1	-35	-9	1	3	-1	-1
Cc1ccc(NC(=O)c2onc(C)c2Cl)cc1	23	-2	2	2	-31	1
CN(C)c1ncnc2c1ccn2C1OC(CO)C(O)C1O (stereo unspecified)	-1	7	-8	-1	77*	-10
CC(=O)Nc1ccc(C(=O)COC(=O)c2cccs2)c(F)c1	127*	-3	68*	0	.	57*
O=C(Nc1ccccn1)C(=O)Nc1ccccn1	70	.	.	-1	0	39*
CCC(=O)Nc1ccc2c(c1)OC[C@H](C)N(C(=O)Cc1ccccn1)C[C@@H](C)[C@@H](OC)CN(C)C2=O	.	2	4	2	.	.
Cc1ccc(S(=O)(=O)N[C@H]2CC[C@@H](CCNC(=O)Nc3ccc(Cl)cc3)O[C@H]2CO)cc1	.	-3	45*	1	-17[16.7 µM]	.
OC1CCC2CN3CCc4c([nH]c5ccccc45)C3CC2C1 (stereo unspecified)	.	1	62*	0	.	-2
O=[N+]([O-])c1ccc(-c2nc3ccc([N+](=O)[O-])cc3[nH]2)cc1	7	-3	.	.	.	.
c1ccc(CNc2ncnc3c2cnn3-c2ccccc2)cc1	16	0	?	.	-10	.
COc1ccc(C(=O)Nc2ccc(C(=O)c3ccccc3)cc2)cc1	.	-2	.	-9	-2	-1
OC1CCCCC1Sc1nc2ccccc2s1 (stereo unspecified)	55	0	53*	.	-20	28
COc1cc(-c2nc(-c3ccc(Br)o3)no2)cc(OC)c1OC	.	0	23	-3	4	-2
CC(C)NC(=O)N(C)C[C@@H]1Oc2ccc(NC(=O)Nc3ccccc3)cc2C(=O)N([C@H](C)CO)C[C@@H]1C	.	5	-1	0	6[16.7 µM]	.
CO[C@H]1CN(C)C(=O)c2ccc(NC(=O)C3CC3)cc2OC[C@H](C)N(Cc2cc(F)ccc2F)C[C@@H]1C	.	-5	31	3	81*[16.7 µM]	.
CCCNC(=O)C[C@H]1CC[C@@H]2[C@@H](COc3ccc(NC(=O)COC)cc3C(=O)N2C)O1	.	-4	-3	.	9[16.7 µM]	.
COc1n[nH]c(C(=O)Nc2nc3ccccc3s2)c1[N+](=O)[O-]	-12	.	.	1	-7	53*
O=C(c1ccccn1)N1CC[C@@H]2[C@H](CO)Nc3ccc(Br)cc3[C@@H]21	.	36	14	0	.	.
SMILES	MITF TRPM1 HTS	Cneo AK release	esBAF inh	ERAP1 inh	HIV Env fusion	Wnt bcat act
COCC(=O)N1CC(=O)N2[C@H](C1)[C@H](c1ccc(C#CC3CC3)cc1)[C@@H]2CO	.	.	.	-5	.	.
COc1cccc(-c2noc(CCC(=O)Nc3cccnc3)n2)c1	34	3	52*	.	.	.
CCC(C)OC(=O)C[N+](C)(C)CCOC1CC2CCC1(C)C2(C)C (stereo unspecified)	-15	-5	.	2	66*	-9
CCS(=O)(=O)N1CCC2(CC1)CN(C(=O)NC(C)C)[C@H](CO)c1c2c2ccc(OC)cc2n1C	.	.	.	-2	.	.
Cc1ccc(Cn2c(SCC(=O)NCc3ccco3)nc3ccsc3c2=O)cc1	-2	0	-1	.	71*	.
Cc1nc(-c2ccccc2)nc2[nH]c(=O)n(-c3ccccc3)c(=O)c12	.	1	43*	.	-24	?
C[C@H]1CN([C@@H](C)CO)C(=O)c2c(c3ccccc3n2C)-c2ccccc2CO[C@@H]1CN(C)S(=O)(=O)c1ccc(Cl)cc1	.	-3	2	4	.	.
CN1c2ccc(-c3ccc(F)cc3)cc2[C@H]2[C@H](CCN2S(=O)(=O)c2cccc(F)c2)[C@H]1CO	.	104*	-9	-2	.	.
C[C@@H]1CCCCO[C@H](CN(C)C(=O)C2CCCCC2)[C@H](C)CN([C@H](C)CO)C(=O)c2cc(NS(=O)(=O)c3ccc(F)cc3)ccc2O1	.	36	2	2	-14[16.7 µM]	.
c1ccc(-c2ccc3ncccc3n2)cc1	.	-3	32	-7	-44	14
C[C@@H]1CCCCO[C@@H](CN(C)Cc2ccc(Cl)c(Cl)c2)[C@H](C)CN([C@H](C)CO)C(=O)c2cc(NC(=O)NC3CCCCC3)ccc2O1	.	-2	-6	-2	72*[16.7 µM]	.
Cc1cc(N2CCOCC2)nc2ccc(Cl)cc12	?	.	57*	-2	-41	21
CCOC(=O)c1sc(=NC(=O)c2cccc(OC)c2)n(C)c1C	?	0	?	.	-48	33*
C[C@@H]1CCCCO[C@H](CN(C)S(=O)(=O)c2cn(C)cn2)[C@@H](C)CN([C@H](C)CO)C(=O)c2cc(NS(=O)(=O)c3ccc(F)cc3)ccc2O1	.	-2	4	3	-10[16.7 µM]	.
CC(=O)N(C)C[C@H]1Oc2ncc(C#C[C@H](C)O)cc2C(=O)N([C@H](C)CO)C[C@@H]1C	.	6	4	-4	-19[16.7 µM]	.
COc1ccc(C(=O)COC(=O)c2sccc2C)cc1OC	103*	-1	91*	0	.	45*
Cc1noc(C)c1NC(=O)Nc1ccc2c(c1)C(=O)N([C@@H](C)CO)C[C@H](C)[C@@H](CN(C)S(C)(=O)=O)OCCCC[C@H](C)O2	.	66	4	-2	5[16.7 µM]	.
C[C@@H]1CN([C@H](C)CO)C(=O)c2ccccc2-c2ccccc2CO[C@H]1CN(C)C(=O)Nc1cccc(C(F)(F)F)c1	.	-3	7	-1	35[16.7 µM]	.
CC(C)NC(=O)N(C)C[C@@H]1Oc2c(NC(=O)C3CCCCC3)cccc2C(=O)N([C@H](C)CO)C[C@@H]1C	.	2	-3	-2	-43[16.7 µM]	.
O=C(Nc1nncs1)C1COc2ccccc2O1 (stereo unspecified)	2	0	.	.	8	.
CCOC(=O)c1cc2c(C)n(-c3ccc(OCC)cc3)c(C)c2ccc1=O	.	-2	-11	.	61*	.
O=C(C[C@@H]1C[C@@H]2c3cc(NC(=O)Nc4ccc(F)cc4)ccc3O[C@@H]2[C@@H](CO)O1)NCC1CC1	.	87*	2	.	.	.
COc1ccc(S(=O)(=O)N2Cc3ccccc3CC2C(=O)Nc2ccc3c(c2)OCO3)cc1 (stereo unspecified)	41	0	59*	.	?	4
